Source: PubChem
HIV Env fusion – blocks HIV Env-driven cell-cell fusion | hit rate 1.1% among 360,000 | inhibition, % at 12.3 µM | HeLa-JRFL Env/CEM21 cell fusion, luciferase | AID 651610;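 active = mean replicate inhibition score of at least 50 and every replicate individually at or above 50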;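 also: 0% = plate neutral controls and 100% = maraviroc near 300 nM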
miR122 inh – inhibitors of miR-122 in Huh7 cells | Huh7 miR-122 Renilla luciferase sensor, 48 h; neutral wells = 0, positive control = 100 | activation (reporter increase), % at 12.5 µM | hit rate 0.3% among 340,000 | AID 602342;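 active = mean replicate activation score at least 90 and every replicate individually at or above 90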;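 also: higher luciferase means less miR-122 activity so hits act as miR-122 inhibitors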
rRNA inh HTS – selective bacterial rRNA inhibition in E. coli. E. coli WT GFP vs humanized-ribosome RFP mutants, fluorescence, 24 h; hits give low values; DMSO median 0, no signal -100. GFP signal change (wild-type ribosome), % (no concentration beside the values). hit rate 1.6% among 350,000;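 active = significant combined selectivity score with lowered wild-type GFP, culture density cut under 30%, mutant RFP and density less affected; inactive = any of these conditions unmet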
GSIS activator – GLuc luminescence reporter in INS-1E cells, primary screen for activators of glucose-dependent secretion of insulin | hit rate 0.61% among 370,000 | activation, % at 16.6 µM | INS-1E GLuc reporter insulin secretion, 2-3 h | AID 743287;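 active = lowest replicate activation of at least 40%, so every replicate reaches that level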;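 also: 0% = median of neutral control wells and 100% = median of IBMX positive control wells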
F508del corr – correctors of CFTR F508del function in bronchial epithelial cells; hit rate 0.36% among 350,000; AID 720511; CFBE cells, YFP halide quenching; stimulated with forskolin plus potentiator P3; % fluorescence drop versus neutral controls; activity (quench increase), % at 7.58 µM;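 active = mean added fluorescence quench of at least 8% versus neutral control, with both replicates also reaching 8%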;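 also: cells transiently co-express mutant CFTR-F508del with the halide-sensitive YFP; corrector assay measuring rescue of mutant channel to the surface after 24 h compound exposure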
Cneo AK release – Cryptococcus neoformans lysis via adenylate kinase release. lysis activity, % at 15 µM. hit rate 0.2% among 360,000. C. neoformans lysis, adenylate kinase release luminescence, 4 h; normalised: neutral wells 0, clomiphene wells 100;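 active = mean lysis activity across replicates of at least 80%, whatever share of replicates individually reach that level; inactive = mean lysis activity below 80%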
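Material – Cryptococcus neoformans yeast cells · Quantity – 5 × 10^6 yeast cells/mL · Buffer or medium – YPD medium · Compound – single dose · Timing – 4 h static compound exposure, 37 °C, read 1 h post-reagent · Signal – adenylate kinase release luminescence · Read-out basis – lysis from increased AK signal · Benchmarks – Clomiphene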
* hit, by the source's call; ? = inconclusive; . = not tested or not shown; ! = a repeat was not active; [ ] = dose if it differs, or a comment. Hits are enriched below; roughly 3.1% of the tested compounds scored in any of these assays.

SMILES	HIV Env fusion	miR122 inh	rRNA inh HTS	GSIS activator	F508del corr	Cneo AK release
C[C@@H]1CN([C@@H](C)CO)C(=O)c2cc(C3=CCCC3)cnc2O[C@@H]1CN(C)C(=O)C1CCOCC1	-48[16.7 µM]	-2[16.7 µM]	3	18	0	3
O=C1C[C@H](c2ccccc2)C(=O)N[C@@H](c2ccc(F)cc2)C/C=C\CCN1	.	.	3	8	.	.
CCCCn1c(-c2ccncc2)nc2c1c(=O)[nH]c(=O)n2CC(C)C	.	-6	.	70*	.	0
COc1ccc(Nc2cnn(-c3nc4ccccc4s3)c(=O)c2Cl)cc1	-16	0	-25*	4	.	2
Cc1ccc(NC(=O)CSc2nc(-c3ccco3)cc(C(F)(F)F)n2)cc1C	56*	45	.	.	.	2
CC1CCN(S(=O)(=O)N2CCCC(C(=O)NCc3ccccc3Cl)C2)CC1 (centres undefined)	15	49	-5	4	9.6*	-1
CCCN(C)C[C@@H]1OCCCC[C@@H](C)Oc2ccc(NS(=O)(=O)c3ccc(F)cc3)cc2C(=O)N([C@H](C)CO)C[C@@H]1C	8[16.7 µM]	0[16.7 µM]	8	6	0	0
COc1ccc(-c2csc(NC(=O)CSCc3c(C)noc3C)n2)cc1OC	-11	-5	-35	4	2	-6
C/C=C/c1cnc2c(c1)C(=O)N([C@@H](C)CO)C[C@@H](C)[C@H](CN(C)Cc1cccc(C(=O)O)c1)O2	.	-9[16.7 µM]	2	22	-5	2
C[C@@H]1CN([C@H](C)CO)C(=O)c2cc(NC(=O)NC3CCCCC3)ccc2O[C@@H]1CN(C)Cc1ccc(Cl)c(Cl)c1	14[16.7 µM]	18[16.7 µM]	-1	-27	1	0
COc1ccc2c3c([nH]c2c1)[C@@H](CO)N(C(=O)c1ccncc1)CC31CN(C(=O)c2ccncc2)C1	.	.	2	10	-1	.
C[C@H](CO)N1C[C@H](C)[C@H](CN(C)C(=O)Nc2cccc3ccccc23)Oc2ccc(NC(=O)Cc3ccccc3)cc2CC1=O	-7[16.7 µM]	33[16.7 µM]	2	-10	-1	102*
C[C@@H]1CCCCO[C@@H](CN(C)C(=O)Nc2cccc3ccccc23)[C@@H](C)CN([C@H](C)CO)C(=O)c2cc(NS(=O)(=O)c3ccccc3)ccc2O1	-3[16.7 µM]	8[16.7 µM]	4	11	2	95*
O=C(OCCO)c1c(-c2ccccc2)oc2c1C(OCCO)CCC2 (centres undefined)	61*	.	5	9	-1	.
O=C(C[C@H]1CC[C@@H]2[C@H](COC[C@H](O)CN2C(=O)c2ccccc2)O1)N1CCc2ccccc2C1	.	5[16.7 µM]	0	20	-2	4
CS(=O)(=O)N1CCc2cc(NC(=O)c3ccc(Cl)cc3Cl)ccc21	4	.	-24*	-4	3	.
CCOc1ccc(CCNC(=O)CSC(=S)N2CCCC2)cc1OCC	-6	.	3	41*	2	1
CSc1ncnc2c1ncn2CCCNCc1ccccc1	-3	-4	11	-6	3	.
CCOc1ccccc1OCC(=O)OCC(=O)c1c(N)n(CC(C)C)c(=O)n(C)c1=O	.	0	0	-60	1	0
COc1ccc(Cn2nnnc2C(c2cc3cccc(C)c3[nH]c2=O)N2CCOCC2)cc1 (centres undefined)	86*	-18	.	13	.	-1
C[C@H]1CN([C@@H](C)CO)C(=O)c2ccccc2-c2ccccc2CO[C@H]1CN(C)Cc1cccc(F)c1	62*[16.7 µM]	.	-34	-20	-2	-3
O=C(c1cccc(F)c1)N1C[C@@H]2[C@H](c3ccccc31)[C@H](CO)N2Cc1cocn1	.	79[16.7 µM]	0	1	4	82*
O=C1c2cccc(NCCNCCO)c2C(=O)c2cccc(NCCNCCO)c21	59*	.	-14	6	5	.
O=C(C[C@@H]1C[C@H]2c3cc(NC(=O)NC4CCCC4)ccc3O[C@H]2[C@H](CO)O1)NCc1ccc(Cl)cc1	.	2[16.7 µM]	-4	-4	3	-4
C[C@@H]1CN([C@H](C)CO)C(=O)c2cc(NC(=O)CCC(F)(F)F)ccc2O[C@@H]1CN(C)Cc1ccc(C(F)(F)F)cc1	.	-3[16.7 µM]	-2	-7	-1	-1
SMILES	HIV Env fusion	miR122 inh	rRNA inh HTS	GSIS activator	F508del corr	Cneo AK release
O=C(CSc1nc(C2CC2)nc2ccccc12)N1CCCCC1	-2	-3	-19	13	2	-1
CCCCCC(=O)NC(=S)Nc1ccc(N2CCOCC2)cc1	-8	.	-27*	10	-2	.
CO[C@@H]1CN(C)C(=O)c2ccc(NC(C)=O)cc2OC[C@H](C)N(C(=O)CN(C)C)C[C@@H]1C	5[16.7 µM]	7[16.7 µM]	3	-3	-3	59
C[C@@H]1CCCCO[C@H](CN(C)Cc2ccc(Cl)c(Cl)c2)[C@@H](C)CN([C@H](C)CO)C(=O)c2cc(NS(=O)(=O)c3ccc(F)cc3)ccc2O1	-10[16.7 µM]	-4[16.7 µM]	0	1	0	-3
O=C(COc1ccccc1)Nc1ccccc1C(=O)NC1CC1	-15	-3	17	44*	1	-1
CCC(C)n1c(SCC(=O)Nc2ccc3[nH]c(=O)[nH]c3c2)nc2ccccc2c1=O (centres undefined)	28	1	-24	30	0	1
CC1(C)Cc2ccccc2-c2nnc(SCc3ccccc3)n21	.	-7	-36	-15	4	1
C[C@H](CO)N1C[C@H](C)[C@H](CN(C)Cc2ccc(F)cc2)OCc2ccccc2-c2ccccc2C1=O	57*[16.7 µM]	.	-4	2	-2	0
C/C(=N\NC(=O)c1ccc(O)cc1)c1cccc(NC(=O)c2ccc(Cl)cc2)c1	-16	-2	-35*	-1	-1	-17
CCOC(=O)C(c1ccccc1)C(Nc1cc(C(F)(F)F)cc(C(F)(F)F)c1)c1ccccn1 (centres undefined)	67*	.	1	-7	1	.
CCOC(=O)CSC1=C(C#N)C(c2ccc(C)s2)CC(=O)N1 (centres undefined)	.	28	1	-1	8.6*	3
O=C(c1ccc(F)cc1)N1CC(=O)N2[C@H](CO)[C@@H](c3ccc(C#Cc4ccc(F)cc4)cc3)[C@@H]2C1	.	.	1	4	0	.
O=C(NCc1cccnc1)C(=O)Nc1nc(C23CC4CC(CC(C4)C2)C3)cs1	23	-7	-27*	-25	1	-4
C[C@@H]1CN([C@H](C)CO)S(=O)(=O)c2ccc(/C=C/c3ccccc3)cc2O[C@H]1CN(C)C(=O)Nc1cc(F)ccc1F	20[16.7 µM]	17[16.7 µM]	1	6	0	-4
COc1cccc2sc(N(CCN(C)C)C(=O)c3ccc4c(c3)CCCC4)nc12	5	.	-30*	-21	1	70
CCC(=O)N1CCC2(CC1)CN(Cc1ccccc1Cl)[C@H](CO)c1c2c2ccc(OC)cc2n1C	.	.	-4	-8	-3	.
Cc1ccc(S(=O)(=O)Nc2ccc3c(c2)C(=O)N([C@@H](C)CO)C[C@H](C)[C@H](CN(C)S(=O)(=O)c2ccc(Cl)cc2)OCCCC[C@@H](C)O3)cc1	-2[16.7 µM]	10[16.7 µM]	1	4	?	103*
COc1ccc(CN(C)C(=O)COC(=O)c2ccc3c(c2)OCO3)cc1OC	.	-2	.	64*	.	.
O=C(C1CC1)N1CC2(C1)[C@H](c1ccccc1)[C@@H](CO)N2S(=O)(=O)c1ccccc1	.	.	1	-1	0	.
C[C@H](CO)N1C[C@H](C)[C@H](CN(C)S(C)(=O)=O)Oc2ccc(NC(=O)CCCN(C)C)cc2CC1=O	.	.	4	8	1	.
Cc1cc(-n2c(SCC(=O)Nc3ccc(F)c(F)c3)nc3n[nH]c(C)c3c2=N)ccc1Cl	35	-7	3	250*	0	0
